Columns and labels:
[1] = Oral bioavailability in rat (dose 4 mg/kg); format: ADME, organism-based; conditions: in vivo
[2] = Area under curve in rat at 4 mpk upon peroral administration; format: ADME, organism-based; conditions: in vivo, po, 4 mg/kg
[3] = Half-life in rat at 4 mpk upon peroral administration; format: ADME, organism-based; conditions: in vivo, po, 4 mg/kg
[4] = Maximum concentration in rat at 4 mpk upon peroral administration; format: ADME, organism-based; parameters: dose 4 mpk, route oral; conditions: in vivo, po, 4 mg/kg
Homo sapiens [5] = species on record: Homo sapiens; experiment: Inhibition of interleukin-2 (IL-2) synthesis in human whole blood stimulated by PMA/ionomycin.; format: functional
Summary of the method: (§1)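 Heparinized human whole blood was added to serially diluted compound and stimulated with a PMA (50 ng/mL) plus ionomycin mixture. After 24 h, plasma was collected by centrifugation and IL-2 was measured by in-house ELISA.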

Homo sapiens [6] = species on record: Homo sapiens; experiment: In vitro protein binding in human serum at 5 ug/ml; format: ADME
Summary of the method: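 Samples were incubated 30 min at room temperature, then ultrafiltered through a 30 000 MW cutoff device at 2000g for 25 min at room temperature. Free drug in the filtrate was quantified by HPLC.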

[7] = Bronchoalveolar lavages was collected after 6 hr in an ascaris-induced nonhuman primate model of asthma at 1 mg/kg dose (for eotaxin); format: functional
Summary of the method: (§2)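 Ascaris-induced asthma model in nonhuman primates. Dosing by oral gavage at -26, -2 and +22 h relative to antigen inhalation. Bronchoalveolar lavage was taken at day -5 (baseline), at +6 h for IL-5, IL-8 and eotaxin, and at +48 h for eosinophil influx. Data are mean percentage inhibition versus crossover vehicle control, with paired t-test.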

[8] = Bronchoalveolar lavages was collected after 6 hr in an ascaris-induced nonhuman primate model of asthma at 1 mg/kg dose (for IL-5); format: functional; summary of the method: as §2
[9] = Resistance evaluated in an ascaris-induced nonhuman primate model of asthma after 6 hour at 1 mg/kg dose; format: functional
Summary of the method: (§3)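 Antigen (Ascaris) inhalation challenge in nonhuman primates, with oral gavage dosing at -26, -2 and +22 h relative to inhalation. Respiratory system resistance was measured at baseline, at +10 min (immediate response) and at +6 h (late phase). Data are mean percentage inhibition versus crossover vehicle control, with paired t-test.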

[10] = Resistance evaluated in an ascaris-induced nonhuman primate model of asthma after 10 min at 1 mg/kg dose; format: functional; summary of the method: as §3
[11] = Bronchoalveolar lavages was collected after 6 hr in an ascaris-induced nonhuman primate model of asthma at 1 mg/kg dose (for IL-8); format: functional; summary of the method: as §2
[12] = Inhibition of eosinophil influx in bronchoalveolar lavage after 48 hr at 1 mg/kg dose
Homo sapiens [13] = species on record: Homo sapiens; experiment: Tested for interleukin-2 (IL-2) synthesis inhibition in human whole blood stimulated by PMA/ionomycin.; format: functional; summary of the method: as §1
[14] = Bronchoalveolar lavages was collected after 6 hr in an ascaris-induced nonhuman primate model of asthma at 30 mg/kg dose (for IL-8); format: functional; summary of the method: as §2
[15] = Resistance evaluated in an ascaris-induced nonhuman primate model of asthma after 6 hour at 30 mg/kg dose; format: functional; summary of the method: as §3
[16] = Bronchoalveolar lavages was collected after 48 hr in an ascaris-induced nonhuman primate model of asthma (for eosinophil influx, eos) at 25 mg/kg dose; format: functional; conditions: dose 30 mg/kg; in the assay text read “30 mg/kg” for “25 mg/kg”; summary of the method: as §2
[17] = Resistance evaluated in an ascaris-induced nonhuman primate model of asthma after 10 min at 30 mg/kg dose; format: functional; summary of the method: as §3
[18] = Bronchoalveolar lavages was collected after 6 hr in an ascaris-induced nonhuman primate model of asthma at 30 mg/kg dose (for eotaxin); format: functional; summary of the method: as §2
[19] = Bronchoalveolar lavages was collected after 6 hr in an ascaris-induced nonhuman primate model of asthma at 30 mg/kg dose (for IL-5); format: functional; summary of the method: as §2
[20] = Bronchoalveolar lavages was collected after 6 hr in an ascaris-induced nonhuman primate model of asthma at 25 mg/kg dose (for IL-5); format: functional; summary of the method: as §2
[21] = Resistance evaluated in an ascaris-induced nonhuman primate model of asthma after 6 hour at 25 mg/kg dose; format: functional; summary of the method: as §3
[22] = Bronchoalveolar lavages was collected after 6 hr in an ascaris-induced nonhuman primate model of asthma at 25 mg/kg dose (for eotaxin); format: functional; summary of the method: as §2
[23] = Bronchoalveolar lavages was collected after 48 hr (for eosinophil influx, eos) at 25 mg/kg dose; format: functional; summary of the method: as §2

Compound | bioavailability [1] | AUC [2] | half-life [3] | Cmax [4] | IC50 (Homo sapiens [5]) | Binding (Homo sapiens [6]) | further results
O=C(Nc1ccc(-n2nc(C(F)(F)F)cc2Br)cc1)c1ccncc1F | 94% | 16400 ng·h/mL | 432 min | 1040 ng/mL | 288 nM |  | 
CC(=O)c1cc(C(F)(F)F)nn1-c1ccc(NC(=O)c2ccccc2F)cc1 | 5% | 1110 ng·h/mL |  | 120 ng/mL | 1580 nM |  | 
N#Cc1cc(C(F)(F)F)nn1-c1ccc(NC(=O)c2ccccc2F)cc1 | 31% | 3240 ng·h/mL | 372 min | 280 ng/mL | 304 nM |  | 
O=C(Nc1ccc(-n2nc(C(F)(F)F)cc2Cl)cc1)c1ccncc1F | 79% | 11000 ng·h/mL | 288 min | 780 ng/mL | 158 nM |  | 
N#Cc1cc(C(F)(F)F)nn1-c1ccc(NC(=O)c2ccncc2F)cc1 | 78% | 10900 ng·h/mL | 258 min | 1090 ng/mL | 240 nM |  | 
C[C@]12C=CC(=O)C=C1CC[C@@H]1[C@@H]2[C@@H](O)C[C@@]2(C)[C@H]1CC[C@]2(O)C(=O)CO [PREDNISOLONE] |  |  |  |  |  |  | inhibition [7]: 67%; inhibition [8]: 94%; inhibition [9]: 57%; inhibition [10]: 24%; inhibition [11]: 9%; inhibition [12]: 106%
O=C(Nc1ccc(-n2[nH]c(C(F)(F)F)cc2=O)cc1)c1ccncc1F |  |  |  |  |  |  | inhibition (Homo sapiens [13]): 16%
O=C(Nc1ccc(-n2nc(C(F)(F)F)cc2[N+](=O)[O-])cc1)c1ccncc1F | 18% | 310 ng·h/mL | 102 min | 220 ng/mL | 440 nM |  | 
COc1cc(C(F)(F)F)nn1-c1ccc(NC(=O)c2ccccc2F)cc1 | 26% | 970 ng·h/mL |  | 70 ng/mL | 570 nM |  | 
CSc1cc(C(F)(F)F)nn1-c1ccc(NC(=O)c2ccncc2F)cc1 | 63% | 7790 ng·h/mL | 312 min | 870 ng/mL | 944 nM |  | 
O=C(Nc1ccc(-n2nc(C(F)(F)F)cc2OC(F)F)cc1)c1ccncc1F | 74% | 7750 ng·h/mL | 408 min | 610 ng/mL | 182 nM |  | inhibition [14]: 69%; inhibition [15]: 69%; inhibition [16]: 185%; inhibition [17]: 61%; inhibition [18]: 56%; inhibition [19]: 73%
COc1cc(C(F)(F)F)nn1-c1ccc(NC(=O)c2ccncc2F)cc1 | 68% | 3050 ng·h/mL | 60 min | 1480 ng/mL | 261 nM |  | 
O=C(Nc1ccc(-n2nc(C(F)(F)F)cc2C(F)(F)F)cc1)c1cc(F)cc(F)c1F |  |  |  |  | 1470 nM | 99.9% | 
C/C=C/C[C@@H](C)[C@@H](O)[C@H]1C(=O)N[C@@H](CC)C(=O)N(C)CC(=O)N(C)[C@@H](CC(C)C)C(=O)N[C@@H](C(C)C)C(=O)N(C)[C@@H](CC(C)C)C(=O)N[C@@H](C)C(=O)N[C@H](C)C(=O)N(C)[C@@H](CC(C)C)C(=O)N(C)[C@@H](CC(C)C)C(=O)N(C)[C@@H](C(C)C)C(=O)N1C [CYCLOSPORINE] |  |  |  |  |  |  | inhibition [20]: 92%; inhibition [21]: 90%; inhibition [22]: 62%; inhibition [23]: 137%

Second part, led by results:

bioavailability [1] | AUC [2] | half-life [3] | Cmax [4] | IC50 (Homo sapiens [5]) | Binding (Homo sapiens [6]) | Compound | further results
 |  |  |  | 701 nM | 99.7% | O=C(Nc1ccc(-n2nc(C(F)(F)F)cc2C(F)(F)F)cc1)c1ccncc1 | 
 |  |  |  | 6030 nM | 99.9% | O=C(Nc1ccc(-n2nc(C(F)(F)F)cc2C(F)(F)F)cc1)c1ccc(Cl)cc1 | 
 |  |  |  | 1980 nM | 99.6% | Cc1noc(C)c1C(=O)Nc1ccc(-n2nc(C(F)(F)F)cc2C(F)(F)F)cc1 | 
 |  |  |  | 914 nM | 99.9% | O=C(Nc1ccc(-n2nc(C(F)(F)F)cc2C(F)(F)F)cc1)c1ccccc1Cl | 
 |  |  |  | 1740 nM | 99.8% | Cc1nnsc1C(=O)Nc1ccc(-n2nc(C(F)(F)F)cc2C(F)(F)F)cc1 | 
 |  |  |  | 496 nM | 99.7% | O=C(Nc1ccc(-n2nc(C(F)(F)F)cc2C(F)(F)F)cc1)c1ccncc1F | 
 |  |  |  | 2270 nM | 99.9% | O=C(Nc1ccc(-n2nc(C(F)(F)F)cc2C(F)(F)F)cc1)c1ccccc1F | 
 |  |  |  | 405 nM | 99.9% | O=C(Nc1ccc(-n2nc(C(F)(F)F)cc2C(F)(F)F)cc1)c1cccc(F)c1F | 
 |  |  |  | 372 nM | 99.9% | O=C(Nc1ccc(-n2nc(C(F)(F)F)cc2C(F)(F)F)cc1)c1cc(F)ccc1F | 
